Test results from ChEMBL document CHEMBL1158347, “Substituted quinazolines, part 3. Synthesis, in vitro antitumor activity and molecular modeling study of certain 2-thieno-4(3H)-quinazolinone analogs” (2009).

Legend:
Format in all cases: functional
[1] = Growth inhibition of human Colon cancer cells after 48 hrs; conditions: Cancer cell lines
Method in brief: (§1)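 NCI in vitro disease-oriented human tumor cell line screen. Compounds passing a one-dose primary assay (MCF-7, NCI-H460, SF-268; pass = growth of any line reduced to 32% or less) were tested on the 60-line panel over a 5-log dose range. Compounds were dissolved in DMSO, with under 1% DMSO in final dilutions, and tested in duplicate at 6×10^4 cells/ml. Cells were incubated at 37 °C in 5% CO2 for 48 h, then diluted 10-fold in saline and counted with a Coulter counter, with counts corrected for dilution. Controls held PBS/DMSO at identical dilutions. GI50 was reported per line and as subpanel/full-panel mean-graph midpoint.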

[2] = Growth inhibition of human renal cancer cells after 48 hrs; conditions: Cancer cell lines; method in brief: as §1
[3] = Growth inhibition of human prostate cancer cells after 48 hrs; conditions: Cancer cell lines; method in brief: as §1
[4] = Growth inhibition of human ovarian cancer cells after 48 hrs; conditions: Cancer cell lines; method in brief: as §1
[5] = Growth inhibition of human melanoma cells after 48 hrs; conditions: Melanoma cell; method in brief: as §1
[6] = Growth inhibition of human leukemia cells after 48 hrs; conditions: Leukemia cell; method in brief: as §1
NSCLC = assay: Growth inhibition of human NSCLC cells after 48 hrs; method in brief: as §1
[7] = Growth inhibition of human breast cancer cells after 48 hrs; conditions: Cancer cell lines; method in brief: as §1
[8] = Growth inhibition of human CNS cancer cells after 48 hrs; conditions: Cancer cell lines; method in brief: as §1
UACC-257 = assay: Growth inhibition of human UACC257 cells after 48 hrs; conditions: UACC-257, 48 h; method in brief: as §1
HL-60(TB) = assay: Growth inhibition of human HL-60(TB) cells after 48 hrs; conditions: HL-60, 48 h; for CC50: read-out: LC50 (the source's name)
Method in brief: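 NCI 60-cell-line screen over a 5-log dose range. Compounds were dissolved in DMSO, final DMSO under 1%. Duplicate wells were seeded at 6×10^4 cells/ml, with PBS/DMSO vehicle controls at identical dilutions. Cells were incubated 48 h at 37 °C in humidified 5% CO2, diluted 10-fold in saline, and counted by Coulter counter with dilution correction. GI50 read-out.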

CCRF-CEM = assay: Growth inhibition of human CCRF-CEM cells after 48 hrs; conditions: for CC50: read-out: LC50 (the source's name); method in brief: as §1
K562 = assay: Growth inhibition of human K562 cells after 48 hrs; conditions: K562, 48 h; method in brief: as §1
RPMI-8226 = assay: Growth inhibition of human RPMI8226 cells after 48 hrs; conditions: RPMI-8226, 48 h; for CC50: read-out: LC50 (the source's name); method in brief: as §1
MCF7 = assay: Growth inhibition of human MCF7 cells after 48 hrs; conditions: MCF7, 48 h; for CC50: read-out: LC50 (the source's name); method in brief: as §1
SK-MEL-2 = assay: Growth inhibition of human SK-MEL-2 cells after 48 hrs; conditions: SK-MEL-2, 48 h; method in brief: as §1
T47D = assay: Growth inhibition of human T47D cells after 48 hrs; method in brief: as §1

O=c1c2cc(I)ccc2nc(-c2cccs2)n1O
GI50 [1]: 45.8 µM | TGI [1]: > 100 µM | GI50 [2]: 49.8 µM | TGI [2]: > 100 µM | GI50 [3]: 39.9 µM | TGI [3]: 98.4 µM | GI50 [4]: 32.1 µM | TGI [4]: 87.9 µM | GI50 [5]: 57.3 µM | TGI [5]: 97.1 µM | GI50 [6]: 34.3 µM | TGI [6]: > 100 µM | GI50 (NSCLC): 33.2 µM | TGI (NSCLC): 91.2 µM | GI50 [7]: 39.4 µM | TGI [7]: > 100 µM | GI50 [8]: 33.2 µM | TGI [8]: 94.4 µM

O=c1c2cc(I)ccc2nc(-c2cccs2)n1/N=C/c1ccccc1
GI50 [1]: > 100 µM | TGI [1]: > 100 µM | GI50 [2]: > 100 µM | TGI [2]: > 100 µM | GI50 [3]: > 100 µM | TGI [3]: > 100 µM | GI50 [4]: > 100 µM | TGI [4]: > 100 µM | GI50 [5]: 90.3 µM | TGI [5]: > 100 µM | GI50 [6]: 63.4 µM | TGI [6]: > 100 µM | GI50 (NSCLC): > 100 µM | TGI (NSCLC): > 100 µM | GI50 [7]: > 100 µM | TGI [7]: > 100 µM | GI50 [8]: > 100 µM | TGI [8]: > 100 µM

CC(=O)CC(=O)Nn1c(-c2cccs2)nc2ccc(I)cc2c1=O
GI50 [1]: 28.1 µM | TGI [1]: 90.9 µM | GI50 [2]: 28.9 µM | TGI [2]: 85.1 µM | GI50 [3]: 20.6 µM | TGI [3]: > 100 µM | GI50 [4]: 40.9 µM | TGI [4]: 93.6 µM | GI50 [5]: 37.7 µM | TGI [5]: 85.3 µM | GI50 [6]: 38.5 µM | TGI [6]: > 100 µM | GI50 (NSCLC): 27.5 µM | TGI (NSCLC): 86.4 µM | GI50 [7]: 24.9 µM | TGI [7]: 82.1 µM | GI50 [8]: 27.9 µM | TGI [8]: 89.1 µM

O=c1c2cc(I)ccc2nc(-c2cccs2)n1-c1ccc(S(=O)(=O)Nc2nccs2)cc1
GI50 [1]: 44.7 µM | TGI [1]: 94.6 µM | GI50 [2]: 34.2 µM | TGI [2]: 84.3 µM | GI50 [3]: 32.9 µM | TGI [3]: > 100 µM | GI50 [4]: 46.5 µM | TGI [4]: > 100 µM | GI50 [5]: 45.2 µM | TGI [5]: 84.8 µM | GI50 [6]: 54 µM | TGI [6]: > 100 µM | GI50 (NSCLC): 38.7 µM | TGI (NSCLC): 89.5 µM | GI50 [7]: 34.8 µM | TGI [7]: 88.3 µM | GI50 [8]: 41.4 µM | TGI [8]: 87.7 µM

CCCCNC(=O)c1cc(I)ccc1NC(=O)c1cccs1
GI50 [1]: > 100 µM | TGI [1]: > 100 µM | GI50 [2]: > 100 µM | TGI [2]: > 100 µM | GI50 [3]: > 100 µM | TGI [3]: > 100 µM | GI50 [4]: > 100 µM | TGI [4]: > 100 µM | GI50 [5]: > 100 µM | TGI [5]: > 100 µM | GI50 [6]: 83.8 µM | TGI [6]: > 100 µM | GI50 (NSCLC): 96 µM | TGI (NSCLC): > 100 µM | GI50 [7]: > 100 µM | TGI [7]: > 100 µM | GI50 [8]: > 100 µM | TGI [8]: > 100 µM

CCSc1nc(-c2cccs2)nc2ccc(I)cc12
GI50 [1]: 94.6 µM | TGI [1]: > 100 µM | GI50 [2]: > 100 µM | TGI [2]: > 100 µM | GI50 [3]: > 100 µM | TGI [3]: > 100 µM | GI50 [4]: 85.2 µM | TGI [4]: > 100 µM | GI50 [5]: > 100 µM | TGI [5]: > 100 µM | TGI [6]: > 100 µM | GI50 (NSCLC): 84.2 µM | TGI (NSCLC): > 100 µM | GI50 [7]: 71.4 µM | TGI [7]: > 100 µM | GI50 [8]: > 100 µM | TGI [8]: > 100 µM

NS(=O)(=O)c1ccc(-n2c(-c3cccs3)nc3ccc(I)cc3c2=O)cc1
GI50 [1]: 24.8 µM | LC50 [1]: 87.1 µM | TGI [1]: 59.3 µM | GI50 [2]: 24.7 µM | TGI [2]: 64.1 µM | CC50 ([2]; read-out: LC50 (the source's name)): 94.1 µM | GI50 (UACC-257): 0.05 µM | LC50 (UACC-257): > 100 µM | TGI (UACC-257): 19 µM | GI50 (HL-60(TB)): 20 µM | TGI (HL-60(TB)): 64 µM | CC50 (HL-60(TB)): > 100 µM | GI50 (CCRF-CEM): 41 µM | TGI (CCRF-CEM): > 100 µM | CC50 (CCRF-CEM): > 100 µM | GI50 (K562): 37 µM | LC50 (concentration killing 50% of cells) (K562): > 100 µM | TGI (K562): > 100 µM | GI50 [3]: 22.7 µM | TGI [3]: 58.9 µM | GI50 [4]: 23.5 µM | TGI [4]: 65.1 µM | GI50 (RPMI-8226): 25 µM | TGI (RPMI-8226): 62 µM | CC50 (RPMI-8226): > 100 µM | GI50 (MCF7): 23 µM | TGI (MCF7): 65 µM | CC50 (MCF7): > 100 µM | GI50 [5]: 17.6 µM | TGI [5]: 43 µM | GI50 [6]: 35.3 µM | TGI [6]: 87.7 µM | GI50 (NSCLC): 24 µM | TGI (NSCLC): 61.3 µM | GI50 [7]: 23.3 µM | TGI [7]: 62.5 µM | GI50 [8]: 30.3 µM | TGI [8]: 73.8 µM | GI50 (SK-MEL-2): 22 µM | LC50 (SK-MEL-2): > 100 µM | TGI (SK-MEL-2): 48 µM | GI50 (T47D): 19 µM | LC50 (T47D): 99 µM | TGI (T47D): 44 µM

NNC(=O)COc1nc(-c2cccs2)nc2ccc(I)cc12
GI50 [1]: 24.3 µM | TGI [1]: 66.9 µM | GI50 [2]: 23.1 µM | TGI [2]: 71.1 µM | GI50 (UACC-257): < 0.01 µM | LC50 (UACC-257): > 100 µM | TGI (UACC-257): > 100 µM | GI50 (HL-60(TB)): 38 µM | TGI (HL-60(TB)): > 100 µM | CC50 (HL-60(TB)): > 100 µM | GI50 (CCRF-CEM): 20 µM | TGI (CCRF-CEM): 88 µM | CC50 (CCRF-CEM): > 100 µM | GI50 (K562): 37 µM | LC50 (concentration killing 50% of cells) (K562): > 100 µM | TGI (K562): > 100 µM | GI50 [3]: 23.5 µM | TGI [3]: 75.3 µM | GI50 [4]: 22.3 µM | TGI [4]: 72.5 µM | GI50 (RPMI-8226): 16 µM | TGI (RPMI-8226): 39 µM | CC50 (RPMI-8226): 97 µM | GI50 (MCF7): 16 µM | TGI (MCF7): 89 µM | CC50 (MCF7): > 100 µM | GI50 [5]: 19.4 µM | TGI [5]: 51.1 µM | GI50 [6]: 25.4 µM | TGI [6]: 80.5 µM | GI50 (NSCLC): 19.4 µM | TGI (NSCLC): 59.6 µM | GI50 [7]: 18.7 µM | TGI [7]: 64.7 µM | GI50 [8]: 20.7 µM | TGI [8]: 62.1 µM | GI50 (SK-MEL-2): 25 µM | LC50 (SK-MEL-2): > 100 µM | TGI (SK-MEL-2): 71 µM | GI50 (T47D): 2 µM | LC50 (T47D): > 100 µM | TGI (T47D): 22 µM

O=c1[nH]cc(F)c(=O)[nH]1 [FLUOROURACIL]
GI50 [1]: 8.37 µM | TGI [1]: > 100 µM | TGI [2]: > 100 µM | TGI [3]: > 100 µM | TGI [4]: > 100 µM | TGI [5]: > 100 µM | GI50 [6]: 15.1 µM | TGI [6]: > 100 µM | GI50 (NSCLC): > 100 µM | TGI (NSCLC): > 100 µM | TGI [7]: > 100 µM | GI50 [8]: 72.1 µM | TGI [8]: > 100 µM
